Assay results from ChEMBL document CHEMBL1151265, “Steroidal saponins from Smilax medica and their antifungal activity” (2005).
Values after ≈ are worked out from the molar mass of the structure shown.

Tests used:
Assay type in all cases: functional
Candida tropicalis = test: Antifungal activity against Candida tropicalis after 48 hrs by spectrophotometry; settings: for MIC: Candida tropicalis, 48 h
Method in brief: (§1)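 Broth microdilution MIC against pathogenic human yeast strains. Saponin in malt extract broth (malt extract 15 g, peptone 5 g per L), final 3.12-200 µg/mL, serial dilution, triplicate wells. Each well inoculated with 10 µL of 10^4 CFU/mL suspension, incubated 30 °C for 48 h, growth read at 630 nm. MIC is the lowest concentration with no visible growth.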

Nakaseomyces glabratus = test: Antifungal activity against Candida glabrata after 48 hrs by spectrophotometry; settings: for MIC: Nakaseomyces glabratus, 48 h; method in brief: as §1
Candida albicans = test: Antifungal activity against Candida albicans after 48 hrs by spectrophotometry; settings: for MIC: Candida albicans, 48 h; method in brief: as §1

CO[C@]1(CC[C@@H](C)CO[C@@H]2O[C@H](CO)[C@@H](O)[C@H](O)[C@H]2O)O[C@H]2C[C@H]3[C@@H]4CC[C@@H]5C[C@@H](O[C@@H]6O[C@H](CO[C@@H]7O[C@H](CO)[C@@H](O)[C@H](O)[C@H]7O)[C@@H](O[C@@H]7O[C@H](CO)[C@@H](O)[C@H](O)[C@H]7O)[C@H](O)[C@H]6O[C@@H]6O[C@H](CO)[C@@H](O)[C@H](O)[C@H]6O)CC[C@]5(C)[C@H]4CC[C@]3(C)[C@H]2[C@@H]1C
Activity (Candida tropicalis): >200 µg/mL | Activity (Nakaseomyces glabratus): >200 µg/mL | Activity (Candida albicans): >200 µg/mL

CC(=O)N1CCN(c2ccc(OCC3COC(Cn4ccnc4)(c4ccc(Cl)cc4Cl)O3)cc2)CC1 (stereo not given) [KETOCONAZOLE]
MIC (Candida tropicalis): 1.56 µg/mL (≈ 2.94 µM) | MIC (Nakaseomyces glabratus): 0.78 µg/mL (≈ 1.47 µM) | MIC (Candida albicans): 0.78 µg/mL (≈ 1.47 µM)

C[C@@H]1CC[C@@]2(OC1)O[C@H]1C[C@H]3[C@@H]4CC[C@@H]5C[C@@H](O[C@@H]6O[C@H](CO[C@@H]7O[C@H](CO)[C@@H](O)[C@H](O)[C@H]7O)[C@@H](O[C@@H]7O[C@H](CO)[C@@H](O)[C@H](O)[C@H]7O)[C@H](O)[C@H]6O[C@@H]6O[C@H](CO)[C@@H](O)[C@H](O)[C@H]6O)CC[C@]5(C)[C@H]4CC[C@]3(C)[C@H]1[C@@H]2C
MIC (Candida tropicalis): 50 µg/mL (≈ 46.9 µM) | MIC (Nakaseomyces glabratus): 12.5 µg/mL (≈ 11.7 µM) | MIC (Candida albicans): 25 µg/mL (≈ 23.5 µM)

C[C@@H]1CC[C@@]2(OC1)O[C@H]1C[C@H]3[C@@H]4CC[C@@H]5C[C@@H](O[C@@H]6O[C@H](CO[C@@H]7O[C@H](CO)[C@@H](O)[C@H](O)[C@H]7O)[C@@H](O[C@@H]7O[C@H](CO)[C@@H](O)[C@H](O)[C@H]7O)[C@H](O)[C@H]6O)CC[C@]5(C)[C@H]4CC[C@]3(C)[C@H]1[C@@H]2C
MIC (Candida tropicalis): 50 µg/mL (≈ 55.4 µM) | MIC (Nakaseomyces glabratus): 12.5 µg/mL (≈ 13.8 µM) | MIC (Candida albicans): 25 µg/mL (≈ 27.7 µM)

C[C@@H]1CC[C@@]2(OC1)O[C@H]1C[C@H]3[C@@H]4CC[C@@H]5C[C@@H](O[C@@H]6O[C@H](CO[C@@H]7O[C@H](CO)[C@@H](O)[C@H](O)[C@H]7O)[C@@H](O)[C@H](O)[C@H]6O[C@@H]6O[C@H](CO)[C@@H](O)[C@H](O)[C@H]6O)CC[C@]5(C)[C@H]4CC[C@]3(C)[C@H]1[C@@H]2C [DISPOROSIDE A]
MIC (Candida tropicalis): 50 µg/mL (≈ 55.4 µM) | MIC (Nakaseomyces glabratus): 25 µg/mL (≈ 27.7 µM) | MIC (Candida albicans): 25 µg/mL (≈ 27.7 µM)
